In the library only some 2.4% were active in any assay of this set; here they are far more common.
APOBEC3A inh – human APOBEC3A DNA deaminase inhibition; AID 493011; inhibition, % at 20 µM; recombinant A3A, FAM/TAMRA ssDNA deamination fluorescence; 330,000 tested, 0.41% active; P31941;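 active = at least 40% inhibition at 20 µM here, with at most 30% in a related deaminase screen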
Target sequence (P31941 whole entry, looked up): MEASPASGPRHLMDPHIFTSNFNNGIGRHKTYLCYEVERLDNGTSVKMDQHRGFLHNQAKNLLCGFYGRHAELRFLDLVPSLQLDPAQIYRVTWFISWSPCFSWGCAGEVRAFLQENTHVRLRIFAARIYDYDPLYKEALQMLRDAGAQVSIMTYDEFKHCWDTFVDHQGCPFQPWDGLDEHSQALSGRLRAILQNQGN
HKDC1 inh – inhibitors of human hexokinase HKDC1; Q2TB90; recombinant HKDC1, G6PDH/diaphorase resazurin coupled fluorescence; inhibition, % at 20 µM; 340,000 tested, 0.16% active; AID 493160;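 active = inhibition above about 35% when tested at 20 µM, limit read from the data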
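Assay system – recombinant HKDC1 (HK5) hexokinase enzyme, produced in-house · Input – HKDC1 at 5 µg/mL · Reagent – glucose plus 1 mM ATP as hexokinase substrates · Timing – 90 min reaction incubation at room temperature, dark · Measured by – G6PDH/diaphorase-coupled fluorescence, 1 mM NADP, 100 µM resazurin, 525/613 nm · Benchmarks – DMSO-enzyme wells negative, buffer-substituted wells positive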
PfG6PD inh – PfG6PD (Plasmodium falciparum) enzyme inhibition | PfGluPho enzyme, NADPH resazurin-diaphorase fluorescence | inhibition, % at 20 µM | 350,000 tested, 0.78% active | AID 504690;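 active = inhibition reaching at least a set limit at 20 µM in the primary screen, cut at about 59% in these data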
A3G deaminase – blocks human APOBEC3G single-stranded DNA deamination | inhibition, % at 20 µM | Q9HC16 | AID 493012 | 330,000 tested, 0.28% active | recombinant A3G, ssDNA deamination FAM/TAMRA fluorescence;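 active = inhibition of at least 40% at 20 µM, with no more than 30% in the related APOBEC3A deaminase screen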
Target sequence (Q9HC16 whole entry, looked up): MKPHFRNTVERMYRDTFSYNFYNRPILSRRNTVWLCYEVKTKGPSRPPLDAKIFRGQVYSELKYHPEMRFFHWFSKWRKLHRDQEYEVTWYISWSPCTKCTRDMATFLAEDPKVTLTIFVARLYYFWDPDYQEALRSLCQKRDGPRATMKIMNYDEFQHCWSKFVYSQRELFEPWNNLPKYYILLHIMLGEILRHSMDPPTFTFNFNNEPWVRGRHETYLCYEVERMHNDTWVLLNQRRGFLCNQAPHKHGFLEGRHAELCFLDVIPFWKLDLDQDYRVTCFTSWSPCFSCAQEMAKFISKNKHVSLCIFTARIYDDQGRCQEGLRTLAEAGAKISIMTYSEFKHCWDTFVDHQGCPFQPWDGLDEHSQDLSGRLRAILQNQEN
SUMO HTRF inh – blocks human SUMOylation mediated by UBC9. P63279. HTRF SUMOylation assay, SAE1/SAE2 + UBC9, in vitro. inhibition, % at 35 µM. 290,000 tested, 0.36% active. AID 2006; in the data active = inhibition above about 50%, passing the limit was not always enough
Target sequence (P63279 whole entry, looked up): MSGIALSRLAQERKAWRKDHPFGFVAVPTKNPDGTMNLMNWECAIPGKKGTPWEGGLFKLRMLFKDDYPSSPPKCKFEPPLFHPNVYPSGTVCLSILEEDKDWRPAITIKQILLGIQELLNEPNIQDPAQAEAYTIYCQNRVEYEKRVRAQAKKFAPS
PfM18AAP inh – PfM18AAP enzyme inhibition. recombinant PfM18AAP, H-Glu-NHMec fluorogenic cleavage. 290,000 tested, 1.2% active. inhibition, % at 7.35 µM. AID 1822;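 active = inhibition above the campaign mean inhibition over all tested compounds plus 3 SD, cut at about 28% in these data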
APOBEC3A confirm – confirmation of human APOBEC3A DNA deaminase inhibitors; shares compounds with APOBEC3A inh; recombinant A3A, ssDNA deaminase UDG fluorescence assay; inhibition, % at 20 µM; 1,400 tested, 63% active; AID 493151;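 active = inhibition reaching a set limit, 80% of the first screen's cutoff, at 20 µM in any replicate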
UDG A3A counter – counter-screen for APOBEC3A inhibitors: UDG. shares compounds with APOBEC3A inh. UDG counterscreen, FAM/TAMRA uracil oligo fluorescence. inhibition, % at 20 µM. 1,000 tested, under 10 active. AID 504714; call rule not given here
Of the large screens only hits and unclear results are named; the others gave an inactive call (follow-up assays come after a bar, where shown).

CCn1c(SCC(=O)Nc2cc(C)on2)nc2c(c1=O)SC(C)C2 (stereo not given)	none
C=CCn1c(SCc2nc3sc(C(=O)O)c(C)c3c(=O)[nH]2)nnc1-c1ccccc1	none
CCCCc1nnc(NC(=O)c2cccc(S(=O)(=O)N3CCN(C)CC3)c2)s1	APOBEC3A inh 58 | APOBEC3A confirm inactive
CCN1CCN(c2ccc(S(=O)(=O)N3CCCCC3)cc2NC(=O)Cc2ccccc2)CC1	APOBEC3A inh 57 (no result: SUMO HTRF inh, PfM18AAP inh) | APOBEC3A confirm 64 | UDG A3A counter inactive
Cc1c2cccn2cc[n+]1C	APOBEC3A inh 41.8 | APOBEC3A confirm 77.5 | UDG A3A counter inactive
Cc1[nH]n(C(N)=S)c(=O)c1C(c1ccccc1)C(C#N)C#N (stereo not given)	none
CCN1CCN(c2ccc(S(=O)(=O)N3CCCCC3)cc2NC(=O)c2ccccc2)CC1	APOBEC3A inh 46 (no result: SUMO HTRF inh, PfM18AAP inh) | APOBEC3A confirm 23 | UDG A3A counter inactive
CCCCCCCc1n[nH]c(=S)n1Cc1ccccc1	none
Cc1ccc(-c2c(C)cc3oc(=O)cc(-c4ccccc4)c3c2C)cc1	none (no result: SUMO HTRF inh, PfM18AAP inh)
O=C(/C(=N/O)c1ccccc1)c1ccccc1	none (no result: APOBEC3A inh, A3G deaminase, SUMO HTRF inh, PfM18AAP inh)
COC(=O)c1ccc(Cn2c(C)cc(C)[n+]2C)o1	APOBEC3A inh 51.6 | APOBEC3A confirm 71.7 | UDG A3A counter inactive
O=c1c2c(nc3cc(-c4ccccc4)[nH]n13)CCS2	none
C=CCn1c(SCc2nc3sc(C(=O)O)c(C)c3c(=O)[nH]2)nnc1-c1ccc(C(C)(C)C)cc1	APOBEC3A inh 40.1 | APOBEC3A confirm inactive | UDG A3A counter inactive
CCN1/C(=C/c2cccc[n+]2C)Sc2ccc(OC)cc21	APOBEC3A inh 53 | APOBEC3A confirm 87 | UDG A3A counter inactive
Cc1cc2n(n1)C(c1ccc(N(C)C)cc1)Nc1ccccc1-2 (stereo not given)	none
C#CCSc1nc(Cc2ccc(Cl)cc2)nc2ccccc12	APOBEC3A inh 47.8 | APOBEC3A confirm inactive | UDG A3A counter inactive
CCC(C)(C)NC(=O)C(c1ccc(C)cc1)N(CC1CCCO1)C(=O)c1csnn1 (stereo not given)	none
CCC(CC)NC(=O)c1cccc(Oc2ccccc2)c1	none
O=C(O)Cc1ccc(S(=O)(=O)N2CCCC2)s1	APOBEC3A inh 48.7 (no result: SUMO HTRF inh, PfM18AAP inh) | APOBEC3A confirm 51.3 | UDG A3A counter inactive
CNC(=O)c1cc(Cl)c(OC)c(OC)c1	APOBEC3A inh 56.9 | APOBEC3A confirm inactive
CCC(=O)c1ccc(OCC(=O)Nc2cc(S(=O)(=O)N3CCCCC3)ccc2N2CCN(CC)CC2)cc1	APOBEC3A inh 55 (no result: SUMO HTRF inh, PfM18AAP inh) | APOBEC3A confirm 66 | UDG A3A counter inactive
N/C(=N\OC(=O)Cc1ccc([N+](=O)[O-])cc1)c1ccc([N+](=O)[O-])cc1	APOBEC3A inh 53 | APOBEC3A confirm inactive | UDG A3A counter inactive
CCc1nn(CCCC(=O)N2CCC(C)CC2)c(=O)c2cc3occc3n12	APOBEC3A inh 40.2 | APOBEC3A confirm inactive | UDG A3A counter inactive
O=C(Nc1ccc2ncccc2c1)c1ccccc1Cl	APOBEC3A inh 46.1 | APOBEC3A confirm 74.6 | UDG A3A counter inactive
O=C(Cc1ccccc1)N/N=C\c1ccc(Br)o1	none (no result: APOBEC3A inh, A3G deaminase)
CC(=O)c1ccc(OCCCC(=O)Nc2cc(S(=O)(=O)N3CCCCC3)ccc2C)cc1	APOBEC3A inh 40 (no result: SUMO HTRF inh, PfM18AAP inh) | APOBEC3A confirm inactive
O=C(NNC(=O)c1ccccc1[N+](=O)[O-])c1ccccc1[N+](=O)[O-]	none
CC(=O)C(C(c1ccccc1)c1c[nH]c2ccccc12)[N+](=O)[O-] (stereo not given)	none
COc1ccc(/C=C/C(=O)NNc2cc(=O)n(C)c(=O)n2C)cc1OC	none
Cc1ccc(CNC(=O)COC(=O)[C@@H]2CC(O)CN2S(=O)(=O)c2ccc3c(c2)OCCO3)cc1 (stereo not given in full)	none
O=C(Oc1ccc2c(c1)OCO2)c1cc2c(s1)CCC2	APOBEC3A inh 62.4 | APOBEC3A confirm 79.5
CC[n+]1ccc(C)c2cc(P(=O)(c3ccccc3)c3ccccc3)ccc21	APOBEC3A inh 63 | APOBEC3A confirm active | UDG A3A counter inactive
C=CCN=C1N[C@@H](c2ccccc2)C(C(=O)OC)=C(C)N1CCOC	APOBEC3A inh 51.1 | APOBEC3A confirm 70.7 | UDG A3A counter inactive
CCN1CCN(c2ccc(S(=O)(=O)N3CCCCC3)cc2NC(=O)c2cccc(C(F)(F)F)c2)CC1	APOBEC3A inh 57 (no result: SUMO HTRF inh, PfM18AAP inh) | APOBEC3A confirm 51 | UDG A3A counter inactive
O=C(CN(c1cccc(C(F)(F)F)c1)S(=O)(=O)c1ccc(Cl)c([N+](=O)[O-])c1)NCc1ccccc1Cl	none
Cc1ccccc1-c1cc(=O)c2c(O)cccc2o1	none (no result: PfM18AAP inh)
CCOC(=O)c1c(/N=C/c2ccccc2O)sc2c1CCC2	APOBEC3A inh 98 | APOBEC3A confirm inactive | UDG A3A counter inactive
Cc1cnccc1CN(C)C(=O)C1CCC(=O)N(Cc2ccccc2F)C1 (stereo not given)	none
CCOC(=O)c1cnc(-c2ccccc2)[nH]c1=O	none
Cc1ccc(S(=O)(=O)N2CCCCC2)cc1NC(=O)CCCOc1ccccc1	none (no result: SUMO HTRF inh, PfM18AAP inh)
COc1cccc2c(SCC(=O)N/N=C/c3ccc(O)cc3O)cc(C)nc12	none (no result: SUMO HTRF inh)
CCc1cccc(NC(=O)Cn2c3[n+](c4ccc(C(F)(F)F)cc42)CCCCC3)c1	APOBEC3A inh 62 | APOBEC3A confirm 78 | UDG A3A counter inactive
Nc1n[nH]c2cc(=O)n(-c3ccc(Cl)cc3)nc12	none
COC(=O)/C(=N/Nc1cccc(C)c1)N1CCCc2ccccc21	none
CCOc1ccc(NC(=O)NC2CCCCCCC2)cc1	none
CC(C)Nc1nc(NC(C)C)nc(N(C)n2cnnc2)n1	APOBEC3A inh 41.0 | APOBEC3A confirm inactive
COc1ccc(N2CCN(C(=O)Cc3ccc(S(=O)(=O)N4CCOCC4)s3)CC2)cc1	APOBEC3A inh 48.8 | APOBEC3A confirm inactive
CCc1ccccc1OCCOc1ccc(C)cc1OC	none
Cc1cccc(NC(=O)CSCC(=O)N(C)Cc2ccc3c(c2)OCCO3)c1	none (no result: APOBEC3A inh, A3G deaminase, SUMO HTRF inh, PfM18AAP inh)
CC12CC3(C)CC(C)(C1)CC(C(=O)NCC(=O)O)(C2)C3	APOBEC3A inh 50 | APOBEC3A confirm inactive | UDG A3A counter inactive
Cc1nc(SCCOc2ccc(F)cc2)c2ccccc2n1	APOBEC3A inh 51.3 | APOBEC3A confirm 75.8 | UDG A3A counter inactive
Cc1ccc(-c2csc3nnc(SCC(=O)N4CCN(Cc5ccccc5)CC4)n23)cc1	none
